Here are results for one compound from ChEMBL document CHEMBL4316629, “Discovery of 1,3-diphenyl-1H-pyrazole derivatives containing rhodanine-3-alkanoic acid groups as potential PTP1B inhibitors” (Bioorg Med Chem Lett, 2019).

Activity calls are given as the source filed them. No cut-off for these calls is given here.

Assay [1] has as its target T1, Tyrosine-protein phosphatase non-receptor type 1 (Homo sapiens, UniProt P18031).
T1 sequence (P18031 whole entry): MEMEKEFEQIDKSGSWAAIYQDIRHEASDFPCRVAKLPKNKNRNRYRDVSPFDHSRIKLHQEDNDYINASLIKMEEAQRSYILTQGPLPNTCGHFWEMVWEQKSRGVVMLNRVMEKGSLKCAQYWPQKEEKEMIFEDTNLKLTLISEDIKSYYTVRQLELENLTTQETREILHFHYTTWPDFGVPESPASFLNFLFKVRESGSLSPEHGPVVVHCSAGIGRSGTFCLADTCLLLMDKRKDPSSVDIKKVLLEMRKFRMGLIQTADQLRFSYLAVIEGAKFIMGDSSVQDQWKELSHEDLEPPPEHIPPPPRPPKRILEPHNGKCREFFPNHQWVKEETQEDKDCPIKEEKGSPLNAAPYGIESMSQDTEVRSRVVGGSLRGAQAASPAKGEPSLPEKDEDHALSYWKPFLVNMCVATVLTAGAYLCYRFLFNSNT
Briefly: Inhibition of PTP1B (unknown origin) using pNPP as substrate.

The target in assay [2] is T2, Tyrosine-protein phosphatase non-receptor type 1 (Homo sapiens) (UniProt P18031).
T2 sequence (whole entry): T1 sequence (P18031 whole entry)
The experiment in a line: Potency index, ratio of IC50 for oleanolic acid to IC50 for test compound for inhibition of PTP1B (unknown origin) using pNPP as substrate. The method in brief:
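Both IC50 values come from dose-response inhibition of PTP1B with pNPP as substrate, fitted by regression (mean ± SD, n = 3). The ratio divides the IC50 of the reference PTP1B inhibitor by that of the test compound.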

The species entered for another assay is Homo sapiens. Briefly: Selectivity index, ratio of IC50 for inhibition of TCPTP (unknown origin) using pNPP as substrate to IC50 for inhibition of PTP1B (unknown origin) using pNPP as substrate. The method in brief: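 Both TCPTP and PTP1B IC50 values were measured by the same pNPP hydrolysis assay, derived by regression from triplicate dose-response data. The index is the TCPTP IC50 divided by the PTP1B IC50.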

The target in assay [3] is T2, Tyrosine-protein phosphatase non-receptor type 1 (Homo sapiens). Briefly: Time dependent inhibition of PTP1B (unknown origin) using pNPP as substrate.
Assay [4] concerns the target T1, Tyrosine-protein phosphatase non-receptor type 1. Briefly: Competitive type inhibition of PTP1B (unknown origin) using pNPP as substrate by Lineweaver-Burk plot analysis.
For assay [5], the target named is T3, Tyrosine-protein phosphatase non-receptor type 2 (Homo sapiens, UniProt P17706).
T3 sequence (P17706 whole entry): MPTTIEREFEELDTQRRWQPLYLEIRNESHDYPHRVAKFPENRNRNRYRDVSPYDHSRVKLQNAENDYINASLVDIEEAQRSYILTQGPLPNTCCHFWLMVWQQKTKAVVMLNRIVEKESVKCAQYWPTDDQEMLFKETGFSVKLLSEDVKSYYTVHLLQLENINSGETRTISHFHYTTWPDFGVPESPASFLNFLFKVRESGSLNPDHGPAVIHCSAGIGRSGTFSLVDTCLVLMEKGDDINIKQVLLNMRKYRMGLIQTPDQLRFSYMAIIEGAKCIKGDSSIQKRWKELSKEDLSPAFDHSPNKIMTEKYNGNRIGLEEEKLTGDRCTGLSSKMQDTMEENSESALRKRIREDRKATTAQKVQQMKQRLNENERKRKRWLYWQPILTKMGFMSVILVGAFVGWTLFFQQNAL
Briefly: Inhibition of TCPTP (unknown origin) using pNPP as substrate.

The target in assay [6] is T4, M-phase inducer phosphatase 2 (Homo sapiens, UniProt P30305).
T4 sequence (P30305 whole entry): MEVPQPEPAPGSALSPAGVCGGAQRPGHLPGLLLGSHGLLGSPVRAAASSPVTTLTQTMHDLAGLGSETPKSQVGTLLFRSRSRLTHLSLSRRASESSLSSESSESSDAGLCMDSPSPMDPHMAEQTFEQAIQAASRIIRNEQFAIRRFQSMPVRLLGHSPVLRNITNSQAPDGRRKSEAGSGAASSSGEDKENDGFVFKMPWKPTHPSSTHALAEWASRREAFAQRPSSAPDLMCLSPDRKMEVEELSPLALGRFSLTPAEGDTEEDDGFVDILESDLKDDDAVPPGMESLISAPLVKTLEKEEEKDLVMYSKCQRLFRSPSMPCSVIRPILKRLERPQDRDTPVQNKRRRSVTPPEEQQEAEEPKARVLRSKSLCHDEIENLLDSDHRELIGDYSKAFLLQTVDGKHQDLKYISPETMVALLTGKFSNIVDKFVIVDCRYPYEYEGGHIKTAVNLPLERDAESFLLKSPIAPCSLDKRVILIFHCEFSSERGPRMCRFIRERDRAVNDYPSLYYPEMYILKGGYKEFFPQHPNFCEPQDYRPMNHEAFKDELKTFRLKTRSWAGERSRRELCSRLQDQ
Briefly: Inhibition of CDC25B (unknown origin) using pNPP as substrate. Put shortly: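 Same pNPP-substrate phosphatase assay as for PTP1B, applied for selectivity. Compounds were first screened at 20 μg/mL, then tested over a dose range. IC50 was obtained by regression analysis and reported as mean ± SD of three replications. Oleanolic acid served as the positive control.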

The target in assay [7] is Receptor-type tyrosine-protein phosphatase F (Homo sapiens) (UniProt P10586). Briefly: Inhibition of LAR (unknown origin) at 20 ug/ml using pNPP as substrate. Put shortly: (§1)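 Single-point screen at 20 µg/mL of compound against each phosphatase (LAR, SHP-1, SHP-2), with pNPP hydrolysis as the read-out.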
Chain of Receptor-type tyrosine-protein phosphatase F (Homo sapiens) (P10586 whole entry): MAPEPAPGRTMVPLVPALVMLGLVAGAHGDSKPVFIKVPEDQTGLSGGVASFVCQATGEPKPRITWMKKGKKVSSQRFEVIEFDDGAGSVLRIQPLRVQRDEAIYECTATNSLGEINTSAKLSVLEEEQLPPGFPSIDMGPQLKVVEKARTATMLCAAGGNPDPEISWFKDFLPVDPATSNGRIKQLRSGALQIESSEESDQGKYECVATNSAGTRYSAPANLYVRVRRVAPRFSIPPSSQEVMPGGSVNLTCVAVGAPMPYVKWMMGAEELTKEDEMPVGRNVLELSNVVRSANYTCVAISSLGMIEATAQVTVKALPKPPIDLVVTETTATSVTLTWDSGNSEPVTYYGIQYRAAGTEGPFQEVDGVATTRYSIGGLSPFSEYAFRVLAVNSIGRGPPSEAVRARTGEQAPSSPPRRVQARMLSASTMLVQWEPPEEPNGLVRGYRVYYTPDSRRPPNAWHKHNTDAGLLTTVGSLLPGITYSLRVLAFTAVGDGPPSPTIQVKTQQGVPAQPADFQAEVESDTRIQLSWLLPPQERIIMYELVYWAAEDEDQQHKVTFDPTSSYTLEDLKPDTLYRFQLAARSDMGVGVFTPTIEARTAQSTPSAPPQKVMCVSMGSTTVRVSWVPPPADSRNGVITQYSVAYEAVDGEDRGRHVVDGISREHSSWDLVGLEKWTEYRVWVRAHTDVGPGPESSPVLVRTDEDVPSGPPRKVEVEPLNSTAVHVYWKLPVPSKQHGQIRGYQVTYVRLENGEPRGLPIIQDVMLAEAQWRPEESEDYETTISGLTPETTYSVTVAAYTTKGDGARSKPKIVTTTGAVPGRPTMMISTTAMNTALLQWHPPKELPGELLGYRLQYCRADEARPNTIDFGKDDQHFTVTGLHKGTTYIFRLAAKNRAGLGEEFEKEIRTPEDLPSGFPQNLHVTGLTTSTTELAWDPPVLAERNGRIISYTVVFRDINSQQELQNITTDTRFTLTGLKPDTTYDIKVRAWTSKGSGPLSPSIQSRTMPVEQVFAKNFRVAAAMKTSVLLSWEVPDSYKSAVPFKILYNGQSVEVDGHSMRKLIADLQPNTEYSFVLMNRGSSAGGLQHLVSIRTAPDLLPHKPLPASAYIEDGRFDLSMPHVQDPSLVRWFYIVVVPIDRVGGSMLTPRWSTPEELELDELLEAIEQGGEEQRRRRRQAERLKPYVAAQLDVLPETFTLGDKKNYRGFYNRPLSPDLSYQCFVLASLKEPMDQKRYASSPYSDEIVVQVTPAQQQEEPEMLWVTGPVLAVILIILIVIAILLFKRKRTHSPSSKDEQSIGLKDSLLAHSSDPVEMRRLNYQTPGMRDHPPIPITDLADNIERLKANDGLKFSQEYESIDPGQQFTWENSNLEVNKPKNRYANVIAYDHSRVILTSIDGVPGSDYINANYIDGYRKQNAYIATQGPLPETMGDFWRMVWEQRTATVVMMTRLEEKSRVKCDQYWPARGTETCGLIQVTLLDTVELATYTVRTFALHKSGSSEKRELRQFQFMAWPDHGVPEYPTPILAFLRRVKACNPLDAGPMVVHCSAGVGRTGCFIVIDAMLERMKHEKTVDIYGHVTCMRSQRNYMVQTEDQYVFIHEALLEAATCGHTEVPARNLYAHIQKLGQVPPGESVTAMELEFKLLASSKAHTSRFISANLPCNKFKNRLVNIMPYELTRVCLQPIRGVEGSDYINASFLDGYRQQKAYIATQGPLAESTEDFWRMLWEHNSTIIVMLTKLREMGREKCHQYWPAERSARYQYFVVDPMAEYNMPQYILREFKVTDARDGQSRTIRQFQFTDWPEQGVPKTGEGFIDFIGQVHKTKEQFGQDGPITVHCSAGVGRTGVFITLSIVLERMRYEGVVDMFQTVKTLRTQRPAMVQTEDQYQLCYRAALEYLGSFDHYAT
Assay [8] deals with Tyrosine-protein phosphatase non-receptor type 6 (Homo sapiens, UniProt P29350). The experiment in a line: Inhibition of SHP1 (unknown origin) at 20 ug/ml using pNPP as substrate. The method in brief:
as §1

Assay [9] concerns the target T5, Tyrosine-protein phosphatase non-receptor type 11 (Homo sapiens) (UniProt Q06124).
T5 sequence (whole entry): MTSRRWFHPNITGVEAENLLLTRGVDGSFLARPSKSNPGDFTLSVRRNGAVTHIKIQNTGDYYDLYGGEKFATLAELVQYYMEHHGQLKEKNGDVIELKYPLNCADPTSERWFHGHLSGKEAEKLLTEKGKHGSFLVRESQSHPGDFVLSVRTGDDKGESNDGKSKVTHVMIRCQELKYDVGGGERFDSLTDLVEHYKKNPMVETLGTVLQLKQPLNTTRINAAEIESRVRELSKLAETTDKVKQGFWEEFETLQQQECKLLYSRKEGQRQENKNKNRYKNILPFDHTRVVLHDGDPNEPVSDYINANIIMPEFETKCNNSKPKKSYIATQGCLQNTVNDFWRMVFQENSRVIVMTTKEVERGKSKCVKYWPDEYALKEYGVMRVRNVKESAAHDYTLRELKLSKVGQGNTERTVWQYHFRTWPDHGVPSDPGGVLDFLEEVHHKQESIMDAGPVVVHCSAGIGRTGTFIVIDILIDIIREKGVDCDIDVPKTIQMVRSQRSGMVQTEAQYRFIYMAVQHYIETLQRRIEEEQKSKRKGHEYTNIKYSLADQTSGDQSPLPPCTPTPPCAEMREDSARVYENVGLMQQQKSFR
Briefly: Inhibition of SHP2 (unknown origin) at 20 ug/ml using pNPP as substrate. Put shortly:
as §1

Chain of Tyrosine-protein phosphatase non-receptor type 6 (P29350 whole entry): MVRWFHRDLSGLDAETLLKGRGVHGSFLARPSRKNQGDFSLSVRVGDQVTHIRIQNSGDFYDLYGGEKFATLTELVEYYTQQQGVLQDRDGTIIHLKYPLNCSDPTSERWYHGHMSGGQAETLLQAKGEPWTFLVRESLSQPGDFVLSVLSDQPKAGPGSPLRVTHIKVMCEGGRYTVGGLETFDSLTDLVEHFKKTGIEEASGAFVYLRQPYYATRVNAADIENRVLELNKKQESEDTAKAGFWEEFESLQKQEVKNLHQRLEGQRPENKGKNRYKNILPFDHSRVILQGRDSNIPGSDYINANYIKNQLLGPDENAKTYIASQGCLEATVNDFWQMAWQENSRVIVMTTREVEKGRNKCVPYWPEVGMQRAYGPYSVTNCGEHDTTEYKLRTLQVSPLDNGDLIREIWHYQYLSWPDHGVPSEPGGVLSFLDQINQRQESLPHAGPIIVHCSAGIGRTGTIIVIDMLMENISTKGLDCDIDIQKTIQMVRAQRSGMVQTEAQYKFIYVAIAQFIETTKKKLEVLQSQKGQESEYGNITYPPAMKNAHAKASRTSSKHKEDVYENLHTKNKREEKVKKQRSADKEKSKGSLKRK

In general, IC50 refers to the concentration that gives 50% inhibition. Read a high IC50 as lower potency. Usually Ki stands for a dissociation constant, usually derived from enzyme kinetics or from competition with a known ligand. For the compound `O=C(O)CCCCN1C(=O)/C(=C/c2cn(-c3ccccc3)nc2-c2ccc(Cl)cc2Cl)SC1=S`, the IC50 was determined as 0.67 µM in assay [1], 5.77 µM in assay [5] and 28.1 µM in assay [6]. The Ratio IC50 in assay [2] is 2.5; in the assay listed under Homo sapiens, 2 to 9. Further, in [3], the TDI result is “inactive”. In [4], this compound gave an inhibitory constant (Ki) of 0.31 µM. Besides, the inhibition entry in assay [7], in assay [8] and in assay [9] was “inactive” each time.
